Measurements published in ChEMBL document CHEMBL1137103, “4-Acylamino-and 4-ureidobenzamides as melanin-concentrating hormone (MCH) receptor 1 antagonists” (Bioorg Med Chem Lett, 2004).

Assays:
[1] = molecular target: T1, Melanin-concentrating hormone receptor 1 (Homo sapiens, UniProt Q99705); assay: Binding affinity against human Melanin-concentrating hormone receptor 1 stably transfected CHO cells was determined using scintillation proximity assay (SPA); type: cell-based
Method in brief: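 Scintillation proximity binding with CHO membranes incubated with PEI-treated WGA-coupled PVT SPA beads and tracer over various test-compound concentrations. Nonspecific binding defined with 1 µM MCH; IC50 derived.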

[2] = molecular target: T1, Melanin-concentrating hormone receptor 1; assay: Binding affinity against human Melanin-concentrating hormone receptor 1 stably transfected CHO cells was determined using [125I]MCH as radioligand; type: cell-based
Method in brief: (§1)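 Whole-cell binding in CHO cells expressing the human receptor with [125I]-MCH tracer. Nonspecific binding defined with 1 µM MCH. IC50 values from displacement by various concentrations of test compound.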

[3] = molecular target: T1, Melanin-concentrating hormone receptor 1; assay: Antagonistic activity against human Melanin-concentrating hormone receptor 1 stably transfected CHO cells was determined using IP3 assay; type: functional, cell-based
Method in brief: (§2)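 CHO whole cells expressing the human receptor, labelled with 5 µCi [3H]-myo-inositol in inositol-free culture medium. Phosphatidylinositol turnover stimulated by submaximal MCH in the presence of increasing ligand concentrations. Generated [3H]-inositol phosphates purified on anion-exchange resin; IC50 derived.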

[4] = molecular target: T2, Melanin-concentrating hormone receptor 2 (Homo sapiens, UniProt Q969V1); assay: Binding affinity against human Melanin-concentrating hormone receptor 2 stably transfected CHO cells was determined using [125I]MCH as radioligand; type: cell-based; method in brief: as §1
T2 sequence (Q969V1 whole entry): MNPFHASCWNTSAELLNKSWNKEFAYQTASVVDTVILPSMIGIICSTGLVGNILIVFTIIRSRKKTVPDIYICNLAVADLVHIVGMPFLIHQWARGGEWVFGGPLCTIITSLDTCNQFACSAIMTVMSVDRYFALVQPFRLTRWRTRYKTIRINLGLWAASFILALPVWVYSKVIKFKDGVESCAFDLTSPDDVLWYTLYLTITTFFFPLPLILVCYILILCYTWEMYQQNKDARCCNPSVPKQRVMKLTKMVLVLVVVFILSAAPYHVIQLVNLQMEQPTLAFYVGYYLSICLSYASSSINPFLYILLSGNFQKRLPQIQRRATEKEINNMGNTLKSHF

[5] = molecular target: T2, Melanin-concentrating hormone receptor 2; assay: Antagonistic activity against human Melanin-concentrating hormone receptor 2 stably transfected CHO cells was determined using IP3 assay; type: functional, cell-based; method in brief: as §2
[6] = Inhibitory activity against 5-hydroxytryptamine 2A receptor
[7] = Inhibitory activity against Histamine H2 receptor
[8] = molecular target: D(1A) dopamine receptor (Homo sapiens) (UniProt P21728); assay: Inhibitory activity against Dopamine receptor D1 at 10 uM
Sequence of D(1A) dopamine receptor (Homo sapiens) (P21728 whole entry): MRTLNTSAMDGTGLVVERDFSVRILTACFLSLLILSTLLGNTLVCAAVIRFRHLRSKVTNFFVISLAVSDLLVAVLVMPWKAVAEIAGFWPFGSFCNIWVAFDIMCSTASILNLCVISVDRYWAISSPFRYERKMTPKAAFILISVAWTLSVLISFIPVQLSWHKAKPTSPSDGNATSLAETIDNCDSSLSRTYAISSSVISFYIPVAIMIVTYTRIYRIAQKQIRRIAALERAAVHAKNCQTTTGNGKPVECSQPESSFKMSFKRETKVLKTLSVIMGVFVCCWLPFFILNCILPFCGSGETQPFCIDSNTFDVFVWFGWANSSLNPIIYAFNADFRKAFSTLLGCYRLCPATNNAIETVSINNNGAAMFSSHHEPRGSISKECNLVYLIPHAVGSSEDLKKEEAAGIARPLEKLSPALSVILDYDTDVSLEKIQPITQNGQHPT

[9] = molecular target: Mu-type opioid receptor (Homo sapiens) (UniProt P35372); assay: Inhibitory activity against Opioid receptor mu 1 at 10 uM
Sequence of Mu-type opioid receptor (Homo sapiens) (P35372 whole entry): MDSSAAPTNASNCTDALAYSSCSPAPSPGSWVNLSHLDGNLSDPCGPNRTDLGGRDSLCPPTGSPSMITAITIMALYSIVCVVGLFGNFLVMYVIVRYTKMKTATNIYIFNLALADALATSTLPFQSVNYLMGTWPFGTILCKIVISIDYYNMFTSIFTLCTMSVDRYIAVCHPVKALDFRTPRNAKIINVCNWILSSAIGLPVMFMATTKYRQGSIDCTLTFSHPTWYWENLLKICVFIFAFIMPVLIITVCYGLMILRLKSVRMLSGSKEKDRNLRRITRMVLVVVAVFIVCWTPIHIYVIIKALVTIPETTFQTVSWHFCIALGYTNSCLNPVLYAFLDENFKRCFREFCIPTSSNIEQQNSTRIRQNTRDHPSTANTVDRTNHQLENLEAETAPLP

[10] = molecular target: T3, Muscarinic acetylcholine receptor M1 (Homo sapiens) (UniProt P11229); assay: Inhibitory activity against Muscarinic acetylcholine receptor M1 at 10 uM
T3 sequence (whole entry): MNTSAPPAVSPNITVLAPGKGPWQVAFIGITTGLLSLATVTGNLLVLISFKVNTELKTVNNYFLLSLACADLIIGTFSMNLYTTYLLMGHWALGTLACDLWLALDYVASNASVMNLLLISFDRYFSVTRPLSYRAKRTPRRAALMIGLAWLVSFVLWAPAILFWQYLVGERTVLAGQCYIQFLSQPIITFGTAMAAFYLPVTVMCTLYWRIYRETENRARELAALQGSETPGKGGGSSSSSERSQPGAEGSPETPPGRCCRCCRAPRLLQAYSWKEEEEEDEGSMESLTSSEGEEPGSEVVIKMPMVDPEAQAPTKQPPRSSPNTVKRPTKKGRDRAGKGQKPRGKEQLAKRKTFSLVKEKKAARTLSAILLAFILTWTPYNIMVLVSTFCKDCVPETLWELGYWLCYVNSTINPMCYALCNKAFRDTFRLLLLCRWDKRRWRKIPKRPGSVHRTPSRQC

[11] = molecular target: Sodium-dependent noradrenaline transporter (Homo sapiens) (UniProt P23975); assay: Inhibitory activity against Norepinephrine transporter at 10 uM
Sequence of Sodium-dependent noradrenaline transporter (Homo sapiens) (P23975 whole entry): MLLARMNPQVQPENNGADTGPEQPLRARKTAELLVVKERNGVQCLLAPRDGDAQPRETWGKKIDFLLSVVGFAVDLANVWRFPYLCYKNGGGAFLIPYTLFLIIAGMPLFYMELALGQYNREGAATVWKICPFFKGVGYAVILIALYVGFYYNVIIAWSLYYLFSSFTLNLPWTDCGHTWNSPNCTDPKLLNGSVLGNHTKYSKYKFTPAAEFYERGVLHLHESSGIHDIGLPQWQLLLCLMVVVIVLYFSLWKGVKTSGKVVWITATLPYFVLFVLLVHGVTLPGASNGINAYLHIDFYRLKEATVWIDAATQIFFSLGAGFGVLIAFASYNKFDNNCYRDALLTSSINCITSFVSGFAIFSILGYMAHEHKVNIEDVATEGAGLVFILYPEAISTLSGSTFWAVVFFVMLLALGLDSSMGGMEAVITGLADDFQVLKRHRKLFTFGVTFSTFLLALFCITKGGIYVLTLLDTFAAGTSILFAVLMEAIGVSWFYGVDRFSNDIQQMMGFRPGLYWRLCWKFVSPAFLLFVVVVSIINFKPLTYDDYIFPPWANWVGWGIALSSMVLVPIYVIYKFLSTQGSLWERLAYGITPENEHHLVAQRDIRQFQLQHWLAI

[12] = Inhibitory activity against 5-hydroxytryptamine 2C receptor
[13] = Inhibitory activity against Dopamine transporter; design: species or system Homo sapiens
[14] = molecular target: T4, Adenosine receptor A3 (Homo sapiens) (UniProt P0DMS8); assay: Inhibitory activity against Adenosine A3 receptor at 10 uM
T4 sequence (whole entry): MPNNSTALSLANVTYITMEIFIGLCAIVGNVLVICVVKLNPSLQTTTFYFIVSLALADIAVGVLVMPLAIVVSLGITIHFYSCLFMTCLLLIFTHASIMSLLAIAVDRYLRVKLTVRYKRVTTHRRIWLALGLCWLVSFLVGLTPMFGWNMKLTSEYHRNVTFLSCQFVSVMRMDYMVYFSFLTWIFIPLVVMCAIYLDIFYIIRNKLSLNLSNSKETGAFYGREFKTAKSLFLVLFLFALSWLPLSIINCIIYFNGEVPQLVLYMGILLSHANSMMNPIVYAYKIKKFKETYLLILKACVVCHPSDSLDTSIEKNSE

T1 sequence (Q99705 whole entry): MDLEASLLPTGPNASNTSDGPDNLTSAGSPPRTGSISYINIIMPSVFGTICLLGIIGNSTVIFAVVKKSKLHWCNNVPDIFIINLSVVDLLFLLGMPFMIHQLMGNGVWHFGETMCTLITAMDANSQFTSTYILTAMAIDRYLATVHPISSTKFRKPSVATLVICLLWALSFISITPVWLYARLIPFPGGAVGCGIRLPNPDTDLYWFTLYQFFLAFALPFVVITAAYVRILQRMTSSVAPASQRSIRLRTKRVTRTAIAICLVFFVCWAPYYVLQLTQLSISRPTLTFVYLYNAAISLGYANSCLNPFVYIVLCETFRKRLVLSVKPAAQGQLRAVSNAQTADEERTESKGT

| Structure (SMILES) | IC50 [1] | IC50 [2] | IC50 [3] | also measured |
| --- | --- | --- | --- | --- |
| CCN(CC)CCNC(=O)c1ccc(NC(=O)Nc2cccc(OC(F)(F)F)c2)cc1OC | 2.5 µM |  |  |  |
| CCN(CC)CCNC(=O)c1ccc(NC(=O)Nc2ccc(F)cc2)cc1OC | 15.8 µM |  |  |  |
| CN(C)CCNC(=O)c1ccc(NC(=O)c2ccc(-c3ccccc3)cc2)cc1 |  | > 100000 nM |  |  |
| COc1cc(NC(=O)Nc2ccc(-c3ccccc3)cc2)ccc1C(=O)NCCCN(C)C | 9.1 µM | 1480 nM |  |  |
| CCN(CC)CCNC(=O)c1ccc(NC(=O)Nc2cc(OC)cc(OC)c2)cc1OC | 18 µM |  |  |  |
| COc1cc(NC(=O)c2ccc(-c3ccccc3)cc2)ccc1C(=O)NC1CCN(Cc2ccccc2)CC1 |  | 130 nM |  |  |
| CCN(CC)CCNC(=O)c1ccc(NC(=O)Nc2ccccc2)cc1OC | > 100 µM |  |  |  |
| CCN(CC)CCNC(=O)c1ccc(NC(=O)Nc2ccc(C#N)cc2)cc1OC | 3.2 µM |  |  |  |
| COc1cc(NC(=O)c2ccc(-c3ccccc3)cc2)ccc1C(=O)NCCN1CCN(Cc2ccccc2)CC1 |  | 640 nM |  |  |
| COc1cc(NC(=O)Nc2cccc(Oc3ccccc3)c2)ccc1C(=O)NCCCN1CCCCC1 |  | 20 nM | 30 nM | IC50 [4]: > 100 µM |
| CCN(CC)CCNC(=O)c1ccc(NC(=O)Nc2ccc(OC(F)(F)F)cc2Br)cc1OC | 8.8 µM |  |  |  |
| CCN(CC)CCNC(=O)c1ccc(N(C)C(=O)Nc2ccc(Oc3ccccc3)cc2)cc1OC | 0.54 µM |  |  |  |
| O=C(Nc1ccc(Oc2ccccc2)cc1)Nc1ccc(C(=O)NCCN2CCN(Cc3ccccc3)CC2)cc1 |  | 140 nM | 5820 nM | IC50 [4]: 2.88 µM |
| CCN(CC)CCNC(=O)c1ccc(N2CCN(c3ccc(Oc4ccccc4)cc3)C2=O)cc1OC | > 100 µM |  |  |  |
| CCN(CC)CCNC(=O)c1ccc(NC(=O)c2ccc(-c3ccccc3)cc2)cc1OC |  | 370 nM |  |  |
| CCN(CC)CCN(C)C(=O)c1ccc(NC(=O)Nc2ccc(Oc3ccccc3)cc2)cc1 | 11 µM |  |  |  |
| CCN(CC)CCNC(=O)c1ccc(NC(=O)Nc2ccc(Oc3ccccc3)cc2)cc1OC | 0.72 µM | 140 nM | 880 nM |  |
| CCOc1cc(NC(=O)Nc2ccc(Oc3ccccc3)cc2)ccc1C(=O)NCCN(CC)CC |  | 240 nM | 1950 nM |  |
| COc1cc(NC(=O)c2ccc(Oc3ccccc3)cc2)ccc1C(=O)NCCCN(C)C |  | 1920 nM |  |  |
| CCN1CCCC1CNC(=O)c1ccc(NC(=O)Nc2ccc(Oc3ccccc3)cc2)cc1OC (centres undefined) |  | 530 nM | 3450 nM |  |
| CCN(CC)CCNC(=O)c1ccc(NC(=O)Nc2ccc(SC)cc2)cc1OC | 0.96 µM |  |  |  |
| CCN(CC)CCNC(=O)c1ccc(NC(=O)Nc2ccc(SC(F)(F)F)cc2)cc1OC | 0.2 µM |  |  |  |
| CCN(CC)CCNC(=O)c1ccc(NC(=O)Nc2ccc(Cl)c(Cl)c2)cc1OC | 0.71 µM |  |  |  |
| COc1cc(NC(=O)c2ccc(-c3ccccc3)cc2)ccc1C(=O)NCCCN(C)C |  | 640 nM | 5290 nM | IC50 [4]: > 100 µM |
| CCN(CC)CCNC(=O)c1ccc(NC(=O)Nc2ccc(Oc3ccccc3)cc2)cc1 | 3.5 µM |  |  |  |

| Structure (SMILES) | IC50 [1] | IC50 [2] | IC50 [3] | also measured |
| --- | --- | --- | --- | --- |
| COc1cc(NC(=O)Nc2ccccc2Oc2ccccc2)ccc1C(=O)NCCCN1CCCCC1 |  | > 10000 nM |  |  |
| CCN(CC)CCNC(=O)c1ccc(NC(=O)c2ccc(Oc3ccccc3)cc2)cc1OC |  | 1970 nM | 6810 nM |  |
| CCN(CC)CCNC(=O)c1ccc(NC(=O)Nc2cc(Cl)cc(Cl)c2)cc1OC | 4.8 µM |  |  |  |
| CCN(CC)CCNC(=O)c1ccc(NC(=O)Nc2ccc(F)c(Cl)c2)cc1OC | 3.9 µM |  |  |  |
| COc1cc(NC(=O)c2ccc(-c3ccccc3)cc2)ccc1C(=O)NCCN(C)C |  | 2410 nM | 12000 nM | IC50 [4]: > 100 µM |
| CCN(CC)CCNC(=O)c1ccc(N(C)C(=O)N(C)c2ccc(Oc3ccccc3)cc2)cc1OC | > 100 µM |  |  |  |
| COc1cc(NC(=O)Nc2ccc(Oc3ccccc3)cc2)ccc1C(=O)NCCCN1CCCCC1 |  | 50 nM |  | IC50 [5]: > 100 µM; IC50 [4]: 10 µM |
| CCN(CC)CCN(C)C(=O)c1ccc(NC(=O)Nc2ccc(Oc3ccccc3)cc2)cc1OC | > 100 µM |  |  |  |
| COc1cc(NC(=O)Nc2cccc(Nc3ccccc3)c2)ccc1C(=O)NCCCN1CCCCC1 |  | 8.1 nM | 25 nM | IC50 [4]: 10 µM |
| COc1cc(NC(=O)Nc2ccc(Nc3ccccc3)cc2)ccc1C(=O)NCCCN1CCCCC1 |  | 850 nM | 1440 nM |  |
| CCN1CCCC1CNC(=O)c1ccc(NC(=O)Nc2ccc(Oc3ccccc3)cc2)cc1 (centres undefined) |  | 250 nM | 1300 nM | IC50 [4]: 6.31 µM |
| CCN(CC)CCNC(=O)c1ccc(NC(=O)Nc2ccc(C(C)=O)cc2)cc1OC | 13 µM |  |  |  |
| CCN1CCCC1CNC(=O)c1ccc(-c2noc(-c3ccc(Oc4ccccc4)cc3)n2)cc1 (centres undefined) |  | 1900 nM |  |  |
| CCN(CC)CCNC(=O)c1ccc(NC(=O)Nc2cccc(C(F)(F)F)c2)cc1OC | 7.9 µM |  |  |  |
| CCN(CC)CCNC(=O)c1ccc(NC(=O)Nc2cccc(SC)c2)cc1OC | 4.7 µM |  |  |  |
| CCN(CC)CCNC(=O)c1ccc(NC(=O)Nc2ccc(OC(F)(F)F)cc2)cc1 |  | 60 nM | 250 nM | IC50 [5]: > 100 µM; IC50 [4]: > 100 µM |
| CCN(CC)CCNC(=O)c1ccc(NC(=O)N(C)c2ccc(Oc3ccccc3)cc2)cc1OC | 5.8 µM |  |  |  |
| CCN(CC)CCNC(=O)c1ccc(-c2noc(-c3ccc(Oc4ccccc4)cc3)n2)cc1 |  | 2450 nM |  |  |
| CCN(CC)CCNC(=O)c1ccc(NC(=O)Nc2ccc(C(=O)C(F)(F)F)cc2)cc1OC | 5.9 µM |  |  |  |
| CCN(CC)CCNC(=O)c1ccc(NC(=O)Nc2ccc(C(F)(F)F)cc2)cc1 |  | 5.3 nM | 170 nM |  |
| COc1cc(NC(=O)Nc2cccc(Oc3ccccc3)c2)ccc1C(=O)NCCCN1CCOCC1 |  | 70 nM | 110 nM | IC50 [6]: 670 nM; IC50 [5]: > 100 µM; IC50 [7]: 1800 nM; IC50 [4]: > 100 µM; inhibition [8]: 57%; inhibition [9]: 48%; inhibition [10]: 64%; inhibition [11]: 68%; IC50 [12]: 1300 nM; IC50 [13]: 1500 nM; inhibition [14]: 48% |
| CCN(CC)CCNC(=O)c1ccc(NC(=O)Nc2ccc(C(F)(F)F)cc2)cc1OC | 0.05 µM | 20 nM | 170 nM | IC50 [4]: > 100 µM |
| CCN(CC)CCNC(=O)c1ccc(NC(=O)Nc2ccc(Br)cc2)cc1OC | 0.25 µM |  |  |  |
| CCN(CC)CCNC(=O)c1cc(Cl)c(NC(=O)Nc2ccc(Oc3ccccc3)cc2)cc1OC | > 100 µM |  |  |  |
